Laboratory results: ChEMBL document CHEMBL2203147 (ACS Med Chem Lett, 2011)
Activity calls are given as the source filed them. No cut-off for these calls is given here.

Columns and labels:
[1] = Aqueous solubility of the compound; type: physicochemical
Rattus norvegicus [2] = assay: Induction of yawning in sc dosed Sprague-Dawley rat after 60 mins; type: functional, organism-based
Rattus norvegicus [3] = assay: Induction of hypothermia in Sprague-Dawley rat at 10 mg/kg, sc after 60 mins; type: functional, organism-based; parameters: dose 10 mg/kg
Method in brief: (§1)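 Readout is the change in core body temperature in rats after subcutaneous agonist dosing. Statistical significance was assessed at P < 0.05, 0.005 and 0.001.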

Rattus norvegicus [4] = assay: Induction of yawning in Sprague-Dawley rat at 0.01 to 10 mg/kg, sc after 60 mins; type: functional, organism-based
Rattus norvegicus [5] = assay: Induction of yawning in Sprague-Dawley rat at 0.01 mg/kg, sc after 60 mins; type: functional, organism-based; parameters: dose 0.01 mg/kg
Rattus norvegicus [6] = assay: Induction of yawning in Sprague-Dawley rat at 1 mg/kg, sc after 60 mins; type: functional, organism-based; parameters: dose 1 mg/kg
Rattus norvegicus [7] = assay: Induction of hypothermia in Sprague-Dawley rat at 3.2 mg/kg, sc after 60 mins; type: functional, organism-based; parameters: dose 3.2 mg/kg; method in brief: as §1
Rattus norvegicus [8] = assay: Induction of yawning in Sprague-Dawley rat at 1 mg/kg, sc pre-treated with 32 mg/kg D3 receptor antagonist SB-277011A measured 30 mins post dose; type: functional, organism-based
Method in brief: (§2)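 The selective antagonist (D3: SB-277011A; D2: L-741,626) was given before the subcutaneous agonist dose. Yawning was then scored in rats.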

Rattus norvegicus [9] = assay: Induction of yawning in Sprague-Dawley rat at 10 mg/kg, sc pre-treated with 32 mg/kg D3 receptor antagonist SB-277011A measured 30 mins post dose; type: functional, organism-based; method in brief: as §2
Rattus norvegicus [10] = assay: Induction of yawning in Sprague-Dawley rat at 1 mg/kg, sc pre-treated with 1 mg/kg D2 receptor antagonist L-741,626 measured 30 mins post dose; type: functional, organism-based; method in brief: as §2
Rattus norvegicus [11] = assay: Induction of yawning in Sprague-Dawley rat at 10 mg/kg, sc pre-treated with 1 mg/kg D2 receptor antagonist L-741,626 measured 30 mins post dose; type: functional, organism-based; method in brief: as §2
[12] = biological target: D(1A) dopamine receptor (Homo sapiens) (UniProt P21728); assay: Displacement of [3H]SCH-23390 from human cloned dopamine D1 receptor expressed in LhD1 cells at 10000 nM after 60 mins by scintillation counter; type: cell-based
[13] = biological target: D(3) dopamine receptor (Homo sapiens) (UniProt P35462); assay: Agonist activity at human dopamine D3 receptor expressed in CHOp cells assessed as […] quinpirole-induced mitogenesis after 24 hrs relative to quinpirole; type: functional, cell-based
Method in brief: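 Mitogenesis functional assay on cloned human D3 receptor expressed in CHO cells. Quinpirole serves as the standard D3 agonist control. Readouts are EC50 and maximal stimulation, expressed as a percentage of the quinpirole maximum.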

Rattus norvegicus [14] = species on record: Rattus norvegicus; conditions: Sprague-Dawley, 10 mg/kg
Rattus norvegicus [15] = assay: Induction of hypothermia in Sprague-Dawley rat at 10 mg/kg, sc pre-treated with 1 mg/kg D2 receptor antagonist L-741,626 measured 30 mins post dose
D(3) dopamine receptor = D(3) dopamine receptor (Rattus norvegicus, UniProt P19020); assay: Displacement of [3H]R(+)-7-OH-DPAT from Sprague-Dawley rat dopamine D3 receptor after 90 mins
[16] = Displacement of [3H]SCH 23390 from Sprague-Dawley rat dopamine D1-like receptor after 90 mins
Rattus norvegicus [17] = species on record: Rattus norvegicus; conditions: Sprague-Dawley, 0.32 mg/kg
Rattus norvegicus [18] = species on record: Rattus norvegicus; conditions: Sprague-Dawley, 10 mg/kg; remark: listed apart in the source
D(2) dopamine receptor = D(2) dopamine receptor (Rattus norvegicus, UniProt P61169); assay: Displacement of [3H]Spiperone from Sprague-Dawley rat dopamine D2-like receptor after 90 mins
Rattus norvegicus [19] = species on record: Rattus norvegicus; assay: Selectivity ratio of Ki for Sprague-Dawley rat dopamine D2-like receptor to Ki for Sprague-Dawley rat dopamine D3 receptor
Rattus norvegicus [20] = species on record: Rattus norvegicus; assay: Selectivity ratio of Ki for Sprague-Dawley rat dopamine D1-like receptor to Ki for Sprague-Dawley rat dopamine D3 receptor
Rattus norvegicus [21] = assay: Induction of yawning in Sprague-Dawley rat at 0.1 to 10 mg/kg, sc after 60 mins; type: functional, organism-based

Sequence of D(3) dopamine receptor (P19020 whole entry): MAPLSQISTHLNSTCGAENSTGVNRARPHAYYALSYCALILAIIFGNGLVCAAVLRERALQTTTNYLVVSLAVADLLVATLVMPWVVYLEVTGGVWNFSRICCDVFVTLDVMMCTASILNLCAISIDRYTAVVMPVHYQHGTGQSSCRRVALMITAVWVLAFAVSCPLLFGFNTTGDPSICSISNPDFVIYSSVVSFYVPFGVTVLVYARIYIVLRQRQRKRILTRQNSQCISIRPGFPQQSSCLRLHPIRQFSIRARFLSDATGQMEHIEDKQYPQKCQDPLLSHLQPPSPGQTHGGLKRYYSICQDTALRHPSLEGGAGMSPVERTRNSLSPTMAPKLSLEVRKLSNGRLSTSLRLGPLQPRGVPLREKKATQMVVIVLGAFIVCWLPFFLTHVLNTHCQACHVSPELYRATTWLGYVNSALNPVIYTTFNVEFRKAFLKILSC
Sequence of D(2) dopamine receptor (P61169 whole entry): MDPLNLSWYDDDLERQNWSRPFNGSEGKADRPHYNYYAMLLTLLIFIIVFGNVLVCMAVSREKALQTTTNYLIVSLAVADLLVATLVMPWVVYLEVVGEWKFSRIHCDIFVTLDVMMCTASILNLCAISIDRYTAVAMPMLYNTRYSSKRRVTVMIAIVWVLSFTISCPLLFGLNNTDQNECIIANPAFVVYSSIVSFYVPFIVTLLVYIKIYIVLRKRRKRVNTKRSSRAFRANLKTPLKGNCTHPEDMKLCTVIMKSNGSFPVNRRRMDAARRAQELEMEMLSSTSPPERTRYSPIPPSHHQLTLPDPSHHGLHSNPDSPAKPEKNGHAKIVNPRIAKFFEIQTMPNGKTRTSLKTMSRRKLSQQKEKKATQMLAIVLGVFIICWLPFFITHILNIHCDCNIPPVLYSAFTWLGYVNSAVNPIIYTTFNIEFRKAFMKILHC
Sequence of D(1A) dopamine receptor (Homo sapiens) (P21728 whole entry): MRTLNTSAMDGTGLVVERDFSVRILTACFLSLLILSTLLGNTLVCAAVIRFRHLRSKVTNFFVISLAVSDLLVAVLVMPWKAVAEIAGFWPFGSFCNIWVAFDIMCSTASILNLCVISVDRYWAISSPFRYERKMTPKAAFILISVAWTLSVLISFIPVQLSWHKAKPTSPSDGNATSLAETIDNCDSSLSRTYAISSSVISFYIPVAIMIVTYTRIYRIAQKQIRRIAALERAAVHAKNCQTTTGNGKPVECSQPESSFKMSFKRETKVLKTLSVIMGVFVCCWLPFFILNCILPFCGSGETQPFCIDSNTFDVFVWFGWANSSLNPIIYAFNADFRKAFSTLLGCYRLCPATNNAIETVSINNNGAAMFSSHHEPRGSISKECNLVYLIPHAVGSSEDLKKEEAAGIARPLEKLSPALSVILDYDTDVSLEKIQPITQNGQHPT
Sequence of D(3) dopamine receptor (Homo sapiens) (P35462 whole entry): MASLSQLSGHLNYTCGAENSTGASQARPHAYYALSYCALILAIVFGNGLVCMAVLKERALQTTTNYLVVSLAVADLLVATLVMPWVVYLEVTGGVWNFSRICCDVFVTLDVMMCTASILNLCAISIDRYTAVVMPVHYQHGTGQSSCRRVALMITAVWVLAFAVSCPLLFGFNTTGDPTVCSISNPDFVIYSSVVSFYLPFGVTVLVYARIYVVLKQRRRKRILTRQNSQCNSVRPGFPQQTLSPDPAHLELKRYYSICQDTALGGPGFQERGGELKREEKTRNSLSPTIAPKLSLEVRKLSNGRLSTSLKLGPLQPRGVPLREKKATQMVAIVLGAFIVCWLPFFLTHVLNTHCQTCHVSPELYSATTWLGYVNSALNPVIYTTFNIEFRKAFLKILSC

CCCN(CC[C@]1(O)C[C@H](NC(=O)c2ccc3ccccc3c2)C1)[C@H]1CCc2nc(N)sc2C1.Cl
solubility [1]: > 100 mg/mL
Activity (Rattus norvegicus [2]): Dose-dependent effect
Activity (Rattus norvegicus [3]): Active
Activity (Rattus norvegicus [4]): Active
Activity (Rattus norvegicus [5]): Active
Activity (Rattus norvegicus [6]): Active
Activity (Rattus norvegicus [7]): inactive
Activity (Rattus norvegicus [8]): inactive
Activity (Rattus norvegicus [9]): inactive
Activity (Rattus norvegicus [10]): Active
Activity (Rattus norvegicus [11]): Active
Activity [12]: inactive
Emax [13]: 103%
deltaT (Rattus norvegicus [14]): 0.75 °C
Activity (Rattus norvegicus [15]): Active

CCCN[C@H]1CCc2nc(N)sc2C1 [PRAMIPEXOLE]
Ki (D(3) dopamine receptor): 0.45 nM
Ki [16]: > 10000 nM
Activity (Rattus norvegicus [2]): Dose-dependent effect
Activity (Rattus norvegicus [3]): Active
deltaT (Rattus norvegicus [17]): 0.75 °C
inhibition (Rattus norvegicus [18]): Active

CCCN(CC[C@]1(O)CC[C@H](NC(=O)c2ccc3ccccc3c2)CC1)[C@H]1CCc2nc(N)sc2C1
Ki (D(3) dopamine receptor): 0.93 nM
Ki (D(2) dopamine receptor): 3550 nM
Ki [16]: 14100 nM
Ratio Ki (Rattus norvegicus [19]): 3820
Ratio Ki (Rattus norvegicus [20]): 15100

CCCN(CC[C@H]1C[C@H](NC(=O)c2ccc3ccccc3c2)C1)[C@H]1CCc2nc(N)sc2C1
Ki (D(3) dopamine receptor): 0.41 nM
Ki (D(2) dopamine receptor): 584 nM
Ki [16]: 6120 nM
Ratio Ki (Rattus norvegicus [19]): 1420
Ratio Ki (Rattus norvegicus [20]): 14800

CCCN(CC[C@H]1CC[C@H](NC(=O)/C=C/c2ccccc2)CC1)[C@H]1CCc2nc(N)sc2C1
solubility [1]: > 50 mg/mL

CCCN(CC[C@]1(O)CC[C@@H](NC(=O)c2ccc3ccccc3c2)CC1)[C@H]1CCc2nc(N)sc2C1
Ki (D(3) dopamine receptor): 1.6 nM
Ki (D(2) dopamine receptor): 1630 nM
Ki [16]: 11600 nM
Ratio Ki (Rattus norvegicus [19]): 1040
Ratio Ki (Rattus norvegicus [20]): 7370

CCCN(CC[C@H]1CC[C@H](NC(=O)c2ccc3ccccc3c2)CC1)[C@H]1CCc2nc(N)sc2C1
Ki [16]: > 5000 nM
solubility [1]: > 50 mg/mL

CCCN(CC[C@]1(O)C[C@@H](NC(=O)c2ccc3ccccc3c2)C1)[C@H]1CCc2nc(N)sc2C1.Cl
solubility [1]: > 100 mg/mL
Activity (Rattus norvegicus [2]): Dose-dependent effect
Activity (Rattus norvegicus [21]): Active
Activity (Rattus norvegicus [6]): Active

CCCN(CC[C@H]1C[C@@H](NC(=O)c2ccc3ccccc3c2)C1)[C@H]1CCc2nc(N)sc2C1
Ki (D(3) dopamine receptor): 0.35 nM
Ki (D(2) dopamine receptor): 564 nM
Ki [16]: 3060 nM
Ratio Ki (Rattus norvegicus [19]): 1630
Ratio Ki (Rattus norvegicus [20]): 8820
